# What was measured:
# Assay type in all cases: cell-based
# [1] = system: DU145 – Homo sapiens prostrate carcinoma; assay: MTT cytotoxicity assay, DU145; details: DU-145, 24 h, read-out: IC50 values (μM) DU145
# In short: (§1)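 Test compound at 1 to 100 μM for 24 h. MTT (0.5 mg mL−1) added for 3 h, formazan dissolved in DMSO, absorbance read. Run in triplicate; IC50 calculated.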
# [2] = system: B16-F10 – Mus musculus mouse skin melanoma; assay: MTT cytotoxicity assay, B16-F10; details: B16-F10, 24 h, read-out: IC50 values (μM) B16-F10
# In short: as §1
# [3] = system: Hep G2 – Homo sapiens hepatocellular carcinoma; assay: MTT cytotoxicity assay, HepG2; details: HepG2, 24 h, read-out: IC50 values (μM) HEPG2
# In short: as §1
# [4] = system: A549 – Homo sapiens lung carcinoma; assay: MTT cytotoxicity assay, A549; details: A549, 24 h, read-out: IC50 values (μM) A549
# In short: as §1
# [5] = system: CHO-K1 – Cricetulus griseus chinese hamster ovary cells; assay: MTT cytotoxicity assay, non-cancerous CHO-K1; details: CHO-K1, 24 h, read-out: IC50 values (μM) CHO
SMILES,IC50 [1],IC50 [2],IC50 [3],IC50 [4],IC50 [5]
"O=C(Nc1ccc(F)cc1)c1ccccc1-n1c(=O)[nH]c2ccc(F)cc2c1=O [Compound 3k, 2-(6-Fluoro-2,4-dioxo-1,2-dihydroquinazolin-3(4H)-yl)-N-(4-fluorophenyl)benzamide]",11.59 ± 0.06 µM,30 ± 0.42 µM,28.7 ± 0.92 µM,17.2 ± 0.41 µM,
"O=C(Nc1ccc(Br)cc1)c1ccccc1-n1c(=O)[nH]c2ccc(F)cc2c1=O [Compound 3l, N-(4-Bromophenyl)-2-(6-fluoro-2,4-dioxo-1,2-dihydroquinazolin-3(4H)-yl)benzamide]",12.63 ± 0.08 µM,28.5 ± 0.31 µM,7.77 ± 0.02 µM,17.4 ± 0.18 µM,51.5 ± 2.74 µM
"COc1cccc2c1C(=O)c1c(O)c3c(c(O)c1C2=O)C[C@@](O)(C(=O)CO)C[C@@H]3O[C@H]1C[C@H](N)[C@H](O)[C@H](C)O1 [Doxorubicin, doxorubicin, reference compound]",0.363 ± 0.01 µM,0.7 ± 0.56 µM,0.72 ± 0.012 µM,0.55 ± 0.16 µM,
"O=C(Nc1ccc(Br)cc1)c1ccccc1-n1c(=O)[nH]c2ccccc2c1=O [Compound 3e, N-(4-Bromophenyl)-2-(2,4-dioxo-1,2-dihydroquinazolin-3(4H)-yl)benzamide]",12.05 ± 0.02 µM,14.67 ± 0.05 µM,9.48 ± 0.05 µM,11.7 ± 0.14 µM,69.4 ± 5.17 µM
"O=c1[nH]cc(F)c(=O)[nH]1 [Compound 5FU, 5-fluorouracil, reference compound]",16.32 ± 0.02 µM,7.55 ± 0.01 µM,23 ± 0.27 µM,29.6 ± 1.64 µM,
"O=C(Nc1ccc(F)cc1)c1ccccc1-n1c(=O)[nH]c2ccc(Cl)cc2c1=O [Compound 3o, 2-(6-Chloro-2,4-dioxo-1,2-dihydroquinazolin-3(4H)-yl)-N-(4-fluorophenyl)benzamide]",5.17 ± 0.07 µM,16.03 ± 0.06 µM,3.02 ± 0.06 µM,26.3 ± 1.03 µM,74.5 ± 9.44 µM
"CCNC(=O)c1ccccc1-n1c(=O)[nH]c2ccc(Cl)cc2c1=O [Compound 3p, 2-(6-Chloro-2,4-dioxo-1,2-dihydroquinazolin-3(4H)-yl)-N-ethylbenzamide]",13.02 ± 0.03 µM,31.67 ± 0.14 µM,33.9 ± 0.71 µM,22.8 ± 0.71 µM,
"COc1ccc(NC(=O)c2ccccc2-n2c(=O)[nH]c3ccccc3c2=O)cc1 [Compound 3b, 2-(2,4-dioxo-1,2-dihydroquinazolin-3(4H)-yl)-N-(4-methoxyphenyl)benzamide]",11.56 ± 0.06 µM,24.8 ± 0.7 µM,23.3 ± 0.52 µM,19.5 ± 0.25 µM,
"Cc1ccc(NC(=O)c2ccccc2-n2c(=O)[nH]c3ccccc3c2=O)cc1 [Compound 3c, 2-(2,4-dioxo-1,2-dihydroquinazolin-3(4H)-yl)-N-(p-tolyl)benzamide]",11.49 ± 0.04 µM,17.9 ± 0.17 µM,5.33 ± 0.12 µM,15.2 ± 0.7 µM,
"CCCCNC(=O)c1cc(Cl)ccc1-n1c(=O)[nH]c2ccccc2c1=O [Compound 3g, N-Butyl-5-chloro-2-(2,4-dioxo-1,2-dihydroquinazolin-3(4H)-yl)benzamide]",18.65 ± 0.08 µM,20.5 ± 0.91 µM,15.3 ± 0.78 µM,30.4 ± 5.52 µM,
"CCNC(=O)c1ccccc1-n1c(=O)[nH]c2ccc(F)cc2c1=O [Compound 3m, N-Ethyl-2-(6-fluoro-2,4-dioxo-1,2-dihydroquinazolin-3(4H)-yl)benzamide]",19.39 ± 0.14 µM,41.4 ± 0.81 µM,20.2 ± 0.31 µM,26.3 ± 1.32 µM,88 ± 3.56 µM
"O=C(Nc1ccccc1)c1ccccc1-n1c(=O)[nH]c2ccc(Cl)cc2c1=O [Compound 3n, 2-(6-Chloro-2,4-dioxo-1,2-dihydroquinazolin-3(4H)-yl)-N-phenylbenzamide]",10.4 ± 0.13 µM,14.83 ± 0.01 µM,12.3 ± 0.26 µM,14.7 ± 0.18 µM,73.9 ± 2.81 µM
"COc1ccc(NC(=O)c2ccccc2-n2c(=O)[nH]c3ccc(F)cc3c2=O)cc1 [Compound 3j, 2-(6-Fluoro-2,4-dioxo-1,2-dihydroquinazolin-3(4H)-yl)-N-(4-methoxyphenyl)benzamide]",12.3 ± 0.17 µM,34.3 ± 1.55 µM,8.74 ± 0.34 µM,30.4 ± 1.35 µM,
"O=C(Nc1ccccc1)c1ccccc1-n1c(=O)[nH]c2ccccc2c1=O [Compound 3a, 2-(2,4-dioxo-1,2-dihydroquinazolin-3(4H)-yl)-N-phenylbenzamide]",14.83 ± 0.13 µM,39.51 ± 0.13 µM,8.73 ± 0.02 µM,29.4 ± 0.45 µM,
"O=C(Nc1ccccc1)c1ccccc1-n1c(=O)[nH]c2ccc([N+](=O)[O-])cc2c1=O [Compound 3r, 2-(6-Nitro-2,4-dioxo-1,2-dihydroquinazolin-3(4H)-yl)-N-phenylbenzamide]",15.59 ± 0.07 µM,33.13 ± 0.12 µM,16 ± 0.51 µM,16.7 ± 0.3 µM,
"CCCCNC(=O)c1cc(Cl)ccc1-n1c(=O)[nH]c2ccc(Cl)cc2c1=O [Compound 3q, N-Butyl-5-chloro-2-(6-chloro-2,4-dioxo-1,2-dihydroquinazolin-3(4H)-yl)benzamide]",9.37 ± 0.03 µM,36.46 ± 0.1 µM,8.51 ± 0.2 µM,28.7 ± 1.38 µM,
"CCNC(=O)c1ccccc1-n1c(=O)[nH]c2ccccc2c1=O [Compound 3h, 2-(2,4-Dioxo-1,2-dihydroquinazolin-3(4H)-yl)-N-ethylbenzamide]",10.44 ± 0.02 µM,27.1 ± 0.68 µM,16.7 ± 1.72 µM,34.8 ± 4.65 µM,94.2 ± 2.44 µM

# Source: publication PMC9169238 (RSC Advances, 2022)
